pIC50: −log10 of the molar value.
Experiments:
Type in all cases: functional, cell-based
HeLa = assay: Cytotoxicity against human HeLa cells after 24 hrs by MTT assay; settings: Homo sapiens, HeLa, 24 h; read-out: IC50
Summary of the method: (§1)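 Cell lines from the Navy Medical College, seeded at 8000 cells/well in 96-well plates. Compounds dissolved in DMSO (stock 10 g/L) and freshly diluted in medium. Dilutions were added in duplicate 24 h after seeding, with incubation continued at 37 °C. Viability read by MTT. IC50 taken as the concentration giving 50% growth inhibition, determined following NCCLS recommendations.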

[1] = Cytotoxicity against human QGY7701 cells after 24 hrs by MTT assay; settings: QGY7701, 24 h; summary of the method: as §1
SW480 = assay: Cytotoxicity against human SW480 cells after 24 hrs by MTT assay; settings: SW480, 24 h; summary of the method: as §1
A549 = assay: Cytotoxicity against human A549 cells after 24 hrs by MTT assay; settings: for pIC50: Homo sapiens, A549, 24 h, read-out: IC50; summary of the method: as §1

## C=CC1=C(C(=O)Nc2ccc(OCC)cc2)C(c2ccc(F)cc2)OC1 (stereo unspecified)
HeLa
  pIC50: < 4.00
[1]
  pIC50: 4.21
SW480
  pIC50: < 4.00
A549; a549
  IC50: Not Active

## C=CC1=C(C(=O)N2CCN(c3ccc(F)cc3)CC2)C(c2ccc(OC)cc2)OC1 (stereo unspecified)
HeLa
  pIC50: 5.01
[1]
  pIC50: 4.96
SW480
  pIC50: < 4.00
A549
  pIC50: 5.08

## C=CC1=C(C(=O)N2CCN(c3cccc(Cl)c3Cl)CC2)C(c2ccc(OC)cc2)OC1 (stereo unspecified)
HeLa
  pIC50: 5.40
[1]
  pIC50: 5.30
SW480
  pIC50: 4.53
A549
  pIC50: 5.05

## COc1cccc2c1C(=O)c1c(O)c3c(c(O)c1C2=O)C[C@@](O)(C(=O)CO)C[C@@H]3O[C@H]1C[C@H](N)[C@H](O)[C@H](C)O1 [DOXORUBICIN]
HeLa
  pIC50: 5.95
[1]
  pIC50: 5.06
SW480
  pIC50: 4.19
A549
  pIC50: 5.18

Reference: ChEMBL document CHEMBL1932981, “Synthesis of novel 2, 5-dihydrofuran derivatives and evaluation of their anticancer activity” (Eur J Med Chem, 2012)
